Source: PubChem
Compounds with a hit are over-represented: about 2.3% of the library has one in this group of screens.
TRPC6 act = mouse TRPC6 channel activators, primary screen, cell-based, HEK293, membrane potential dye. Short transient receptor potential channel 6 (Mus musculus), Q61143. HEK293-TRPC6 membrane potential dye fluorescence; hits give high values. B-score at 10 µM. 0.13% of 310,000 active. AID 2550, 2010;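 active = B-score of the integrated fluorescence ratio above library mean plus 3 SD, and starting fluorescence ratio within library mean plus 5 SD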;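 note: higher score means more depolarization so channel activation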
TRPC4 agonist = activators of mouse TRPC4 channel, primary screen, Fluo4 calcium, HEK293 TRPC4beta/mu-opioid cells. B-score at 10 µM. Fluo4 calcium fluorescence; hits give high values. Short transient receptor potential channel 4 (Mus musculus), Q9QUQ5. 0.49% of 310,000 active;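 active = B-score above 5 SD of library B-scores, and initial fluorescence ratio not above library mean plus 5 SD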;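 note: positive B-score marks a calcium rise read as TRPC4 activation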
Target sequence (Q9QUQ5 whole entry, looked up): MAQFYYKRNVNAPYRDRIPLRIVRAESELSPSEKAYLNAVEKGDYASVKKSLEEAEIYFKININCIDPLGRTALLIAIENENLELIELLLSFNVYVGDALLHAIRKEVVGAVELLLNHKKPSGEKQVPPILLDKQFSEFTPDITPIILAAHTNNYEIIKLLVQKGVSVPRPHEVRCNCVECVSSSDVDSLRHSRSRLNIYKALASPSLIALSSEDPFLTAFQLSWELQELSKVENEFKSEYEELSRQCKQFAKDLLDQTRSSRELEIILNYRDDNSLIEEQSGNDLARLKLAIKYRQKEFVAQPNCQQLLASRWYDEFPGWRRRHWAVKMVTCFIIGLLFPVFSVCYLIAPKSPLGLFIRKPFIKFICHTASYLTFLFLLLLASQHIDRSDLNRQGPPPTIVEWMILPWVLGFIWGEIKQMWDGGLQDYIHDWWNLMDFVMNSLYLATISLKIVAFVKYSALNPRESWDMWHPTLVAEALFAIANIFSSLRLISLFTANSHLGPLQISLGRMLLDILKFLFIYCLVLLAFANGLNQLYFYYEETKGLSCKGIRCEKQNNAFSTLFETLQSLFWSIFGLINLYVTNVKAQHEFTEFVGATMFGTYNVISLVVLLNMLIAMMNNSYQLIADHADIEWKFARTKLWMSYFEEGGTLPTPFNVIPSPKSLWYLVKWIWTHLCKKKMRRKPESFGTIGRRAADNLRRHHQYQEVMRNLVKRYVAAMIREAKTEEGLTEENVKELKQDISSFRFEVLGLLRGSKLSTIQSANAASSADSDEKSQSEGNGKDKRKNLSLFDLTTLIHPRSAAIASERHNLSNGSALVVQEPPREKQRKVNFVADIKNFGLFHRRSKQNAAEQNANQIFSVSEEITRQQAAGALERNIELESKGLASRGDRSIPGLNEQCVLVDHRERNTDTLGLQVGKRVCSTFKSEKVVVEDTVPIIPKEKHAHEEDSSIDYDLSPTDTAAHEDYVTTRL
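System – HEK293 cells stably co-expressing mouse TRPC4beta and mu-opioid receptor · Signal – Fluo4 calcium-sensitive dye fluorescence, kinetic, 1 Hz baseline · Benchmarks – buffer (low) and maximal DAMGO (high) · Read-out – B score of integrated fluorescence ratio per well · Incubation – dye loading 45 min room temperature, 110 s kinetic read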
TRPC4 potent = positive allosteric modulators of TRPC4, primary screen, cell-based, mouse TRPC4beta, HEK293 mu-opioid, Fluo-4 calcium | B-score at 10 µM | Short transient receptor potential channel 4 (Mus musculus), Q9QUQ5 | AID 2227, 2009 | DAMGO EC20, Fluo-4 Ca2+ flux; hits give high values | 0.42% of 310,000 active;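 active = B-score of calcium response area above 5 SD of library B-scores, with initial fluorescence ratio within 5 SD of library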;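 note: B-score of integrated fluorescence ratio over time as area under calcium response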
TRPC6 inh = mouse TRPC6 channel inhibitors, primary screen, cell-based, HEK293, membrane potential dye; Short transient receptor potential channel 6 (Mus musculus), Q61143; ACh-evoked depolarization; hits give low values; B-score at 10 µM; 1.1% of 310,000 active; AID 2553, 2010;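 active = B-score under library mean minus 3 SD, initial fluorescence not abnormally high, positive integrated signal ratio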;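 note: B-score derived from integrated fluorescence ratio over the kinetic read; more negative B-score means stronger inhibition of depolarization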
TRPC4 inh = inhibitors of mouse TRPC4 channel, primary screen, Fluo4 calcium, HEK293 TRPC4beta/mu-opioid cells | Short transient receptor potential channel 4 (Mus musculus), Q9QUQ5 | DAMGO-evoked Fluo4 calcium flux; hits give low values | B-score at 10 µM | 0.39% of 300,000 active | AID 2247, 2010;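 active = B-score over 3 SD under the library average, no early fluorescence shift, positive overall ratio signal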
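Assay system: TRPC4beta/mu-opioid receptor HEK293 cell line; compound dosing: single concentration per test compound; detection: Fluo4 Ca2+ flux fluorescence; evaluation: per-well B score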
TRPC4 sel inh 2 = second check of whether TRPC6 inhibitors also affect mouse TRPC4; shares compounds with TRPC6 inh; HEK293 TRPC4/MOR, membrane potential dye fluorescence; channel activated by saturating DAMGO dose; inhibition, % at 10 µM; 42% of 920 active; AID 2776;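 active = compounds whose fluorescence signal differed from control wells by over 3 SD, either direction, in both duplicate plates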
TRPC4 spec = mouse TRPC4 modulation by TRPC6 hits, confirmation, selectivity assay for TRPC6 inhibitor project, cell-based, HEK293 TRPC4/mu-opioid, membrane potential dye | shares compounds with TRPC6 inh | membrane potential fluorescence | activity change, negative = inhibition, % at 10 µM | 61% of 920 active;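 active = rise or fall in signal beyond 3 SD of buffer-only wells in both replicate plates, either sign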;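 note: integrated kinetic ratio of fluorescence range over baseline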
HEK293 MPD ctr 2-1 = nonspecific membrane potential effects, parental HEK293, confirmation, counter-screen for TRPC6 inhibitor project, cell-based, second counter screen; shares compounds with TRPC6 inh; parental HEK293 membrane potential dye fluorescence; maximal acetylcholine challenge after compound addition; signal change vs control, % at 10 µM; 31% of 920 active;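 active = membrane potential signal moving either way by over 3 SD of the maximum-effect control, in both duplicate plates, meaning non-specific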
HEK293 MPD ctr-1 = membrane potential modulation in parental HEK293, confirmation, counter-screen for TRPC6 inhibitor project, cell-based; shares compounds with TRPC6 inh; membrane potential signal change, % at 10 µM; 60% of 920 active; parental HEK293 membrane potential dye fluorescence;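 active = membrane potential signal shifting up or down by more than 3 SD of buffer-only wells, on both duplicate plates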
HEK293 MPD ctr-2 = parental HEK293 membrane potential modulation, confirmation, counter-screen for TRPC6 modulator project, cell-based. shares compounds with TRPC6 inh. membrane potential dye fluorescence. membrane potential signal change, % at 10 µM. 51% of 2,400 active. AID 488924, 2010;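 active = membrane potential signal moves up or down beyond 5 SD from buffer-only wells, on both duplicate plates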
HEK293 MPD ctr 2-2 = parental HEK293 nonspecific activity of TRPC6 modulators, second screen | 14% of 2,400 active | shares compounds with TRPC6 inh | AID 488926 | inhibition, % at 10 µM | membrane potential dye fluorescence; after compound, maximal acetylcholine stimulation;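 active = membrane potential signal drops by more than 5 SD from the mean control signal, in both duplicate plates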;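 note: plate controls were acetylcholine ECmax control wells for no effect and buffer only wells for full effect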
TRPC4/MOR mod = TRPC4 modulation by TRPC6 hit compounds, confirmation, selectivity assay for TRPC6 modulator project, cell-based, HEK293 TRPC4/mu-opioid, membrane potential dye, mouse; shares compounds with TRPC6 inh; membrane potential fluorescence; percent change from control (negative = decrease, positive = increase), % at 10 µM; 69% of 2,400 active;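 active = membrane potential signal moved up or down beyond 5 SD of buffer control wells, in both duplicate plates, actives on both sides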;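 note: plate controls were assay buffer wells for no effect and DAMGO maximal-effect wells for full effect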
TRPC4 ctr inh 2 = second check of whether TRPC6 modulators also affect mouse TRPC4 | inhibition, % at 10 µM | HEK293 TRPC4/mu-opioid, membrane potential dye fluorescence; stimulated with maximal-effect DAMGO | shares compounds with TRPC6 inh | 55% of 2,400 active;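 active = drop in membrane potential signal beyond 5 SD of the control wells in both duplicate plates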;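 note: TRPC4 counter screen for TRPC6 hits run under conditions tuned for TRPC6 not TRPC4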
TRPC6 inh conf = mouse TRPC6 channel inhibitors, confirmation, HEK293 cells, membrane potential dye, duplicate. shares compounds with TRPC6 inh. ACh-evoked depolarization. inhibition, % at 10 µM. 43% of 3,300 active. AID 488960, 2010;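 active = fluorescence ratio falls more than 5 SD below the full-stimulation control mean, in both duplicate runs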;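 note: integrated fluorescence ratio of peak minus minimum over baseline after agonist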
TRPC6 act conf = mouse TRPC6 channel activators, confirmation, HEK293 cells, membrane potential dye, duplicate; shares compounds with TRPC6 inh; HEK293-TRPC6 membrane potential dye fluorescence, FDSS; activation, % at 10 µM; 11% of 2,800 active;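 active = ratio signal rise beyond 5 SD above unstimulated control wells' mean, seen in both duplicate runs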;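 note: plate controls were buffer EC0 wells for no effect and acetylcholine ECmax response for full effect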
Active calls of the source: *; i = inactive; . = no result shown.

SMILES	TRPC6 act	TRPC4 agonist	TRPC4 potent	TRPC6 inh	TRPC4 inh	HEK293 MPD ctr-2	HEK293 MPD ctr 2-2	TRPC4/MOR mod	TRPC4 ctr inh 2	TRPC6 inh conf	TRPC6 act conf	others
CN1CCN(CCC(C#N)(c2ccccc2)c2ccccc2)CC1	i	i	i	-7.2*	i	.	.	.	.	i	.	TRPC4 sel inh 2=i;TRPC4 spec=2.6%*;HEK293 MPD ctr 2-1=15%*;HEK293 MPD ctr-1=7.2%*
COC(=O)C1=C(c2ccccc2)C[C@@H]2CC[C@H]1N2C(=O)NC1CCCCC1	i	i	i	i	i	.	.	.	.	.	.
O=c1oc2ccccc2c(O)c1C(c1ccc([N+](=O)[O-])cc1)c1c(O)c2ccccc2oc1=O	i	i	i	-7.3*	i	.	.	.	.	i	i	TRPC4 sel inh 2=i;TRPC4 spec=i;HEK293 MPD ctr 2-1=i;HEK293 MPD ctr-1=-272%*
CCN(CCO)c1ccc(N=Cc2c(O)n(C)c(=S)[nH]c2=O)cc1	23*	i	i	-7.5*	i	162%*	i	26%*	i	36%*	54%*
CC[N+]12CCC(CC1)C(=C(c1ccccc1)c1ccccc1)C2	i	i	i	-6.1*	i	i	69%*	i	i	66%*	i
C[N+]1(C)[C@@H]2CC[C@H]1CC(OC(=O)[C@@H](CO)c1ccccc1)C2 (stereo not given in full)	i	i	i	-7.7*	i	.	.	.	.	96%*	i	TRPC4 sel inh 2=i;TRPC4 spec=i;HEK293 MPD ctr 2-1=-38%*;HEK293 MPD ctr-1=i
O=C(c1cccc(C(F)(F)F)c1)C1CCCN(Cc2ncc[nH]2)C1 (stereo not given)	i	i	i	i	i	.	.	.	.	.	.
CC1CN(c2ccc([N+](=O)[O-])c3cccnc23)CC(C)N1 (stereo not given)	i	104*	i	-10*	i	-358%*	i	-60%*	64%*	58%*	i
CCN(CC)c1ccc(CNCCc2ccccc2F)cc1	i	i	i	i	i	.	.	.	.	.	.
C[N+]12CCC(CC1)C(=C(c1ccccc1)c1ccccc1)C2	i	i	i	-6.8*	i	.	.	.	.	81%*	i	TRPC4 sel inh 2=i;TRPC4 spec=i;HEK293 MPD ctr 2-1=-12%*;HEK293 MPD ctr-1=i
CN1CCN(c2ccc([N+](=O)[O-])c(Sc3nncn3C)c2)CC1	i	i	i	i	i	.	.	.	.	.	.
COC(=O)CC1=C(C(=O)OC)C2(C(=O)Nc3c(C)cccc32)C(C#N)=C(N)O1 (stereo not given)	i	i	i	i	i	.	.	.	.	.	.
O=C(O)CCn1cc(C=C2C(=O)NC(=O)NC2=O)c(-c2cc3ccccc3oc2=O)n1	i	i	i	i	i	.	.	.	.	.	.
CCCN1CCc2cccc3c2[C@H]1Cc1ccc(O)c(O)c1-3	i	i	i	-5.6*	i	i	i	i	37%*	i	i
OC(CNC1CCCCCCC1)c1ccccc1 (stereo not given)	i	i	i	i	i	.	.	.	.	.	.
CC[N+](C)(CC)CCCOC(=O)C(O)(c1ccccc1)C1CCCCC1 (stereo not given)	i	i	i	-8.1*	i	.	.	.	.	i	i	TRPC4 sel inh 2=i;TRPC4 spec=i;HEK293 MPD ctr 2-1=i;HEK293 MPD ctr-1=i
CCCN1CCC[C@@H]2Cc3[nH]ncc3C[C@H]21	i	i	i	i	i	.	.	.	.	.	.
Nc1c2c(nc3sc4c(c13)CCCC4)CCCC2	i	i	i	-5.9*	i	i	i	-8.0%*	62%*	i	i
CCOc1ccc(N2C(=O)NC(=O)/C(=C/c3cnc(SC)nc3)C2=O)cc1	i	i	i	i	i	.	.	.	.	.	.
O=C(/C=C/c1ccc(F)cc1)NC(=S)N1C[C@H]2C[C@H](C1)c1cccc(=O)n1C2	i	i	i	i	i	.	.	.	.	.	.
Nc1c([N+](=O)[O-])cc(F)c(N2CCNCC2)c1Br	i	i	23*	-5.9*	i	-128%*	i	-22%*	34%*	39%*	i
CCc1cc(=O)oc2c(C)c(OCC(=O)N3C[C@H]4C[C@@H](C3)c3cccc(=O)n3C4)ccc12	i	i	i	i	i	.	.	.	.	.	.
CN1CCN(CC#CCOc2ccc(Cl)cc2)CC1	i	i	i	i	i	.	.	.	.	.	.
COc1ccc(-[n+]2c(-c3ccccc3)cc(-c3ccc(C)cc3)cc2-c2ccccc2)cc1	i	i	i	-9.1*	i	.	.	.	.	70%*	.	TRPC4 sel inh 2=i;TRPC4 spec=17%*;HEK293 MPD ctr 2-1=i;HEK293 MPD ctr-1=18%*
CC1CCN(c2cc(Br)c([N+](=O)[O-])cc2F)CC1	i	i	i	i	i	.	.	.	.	.	.
